Screening data as filed in PubChem.
hERG rescue = shields human hERG channel from block by proarrhythmic agents | Q12809 | CHO-hERG, FluxOR thallium flux, dofetilide IC70 present | activation (rescue from dofetilide block), less the hit threshold, % at 10 µM | 310,000 tested, 0.51% active | AID 1511;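 active = activation above the mean of controls blocked by dofetilide plus 5 SD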;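 note: thallium influx through hERG after potassium depolarization seen as dye fluorescence rise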
KCNK9 inh = inhibitors of human KCNK9 two-pore domain potassium channel. Q9NPC2. HEK293 KCNK9, FluxOR thallium flux fluorescence; active compounds read low. 310,000 tested, 1.2% active. AID 488922. B-score at 10 µM;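 active = ratio B-score over 3 SD below the library mean, with starting fluorescence within 5 SD of its mean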;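 note: negative B-score means less thallium flux so channel inhibition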
KCNK3 block = human KCNK3 channel inhibition, primary screen; O14649; CHO-KCNK3 thallium flux, FluxOR fluorescence; active compounds read low; B-score at 10 µM; 340,000 tested, 0.84% active; AID 602410;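 active = B-score under library mean minus 4 SD, starting fluorescence ratio at most library mean plus 5 SD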;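 note: more negative B-score means stronger inhibition of thallium flux through KCNK3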
KCNQ1 pot = human KCNQ1 channel potentiation or activation. B-score at 10 µM. CHO-K1 KCNQ1, thallium flux FluxOR fluorescence; active compounds read high. 310,000 tested, 0.35% active;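 active = fluorescence ratio B-score, a plate-corrected score, at least three library SD, with initial intensity B-score within 5 SD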
Target sequence (P51787 whole entry, looked up): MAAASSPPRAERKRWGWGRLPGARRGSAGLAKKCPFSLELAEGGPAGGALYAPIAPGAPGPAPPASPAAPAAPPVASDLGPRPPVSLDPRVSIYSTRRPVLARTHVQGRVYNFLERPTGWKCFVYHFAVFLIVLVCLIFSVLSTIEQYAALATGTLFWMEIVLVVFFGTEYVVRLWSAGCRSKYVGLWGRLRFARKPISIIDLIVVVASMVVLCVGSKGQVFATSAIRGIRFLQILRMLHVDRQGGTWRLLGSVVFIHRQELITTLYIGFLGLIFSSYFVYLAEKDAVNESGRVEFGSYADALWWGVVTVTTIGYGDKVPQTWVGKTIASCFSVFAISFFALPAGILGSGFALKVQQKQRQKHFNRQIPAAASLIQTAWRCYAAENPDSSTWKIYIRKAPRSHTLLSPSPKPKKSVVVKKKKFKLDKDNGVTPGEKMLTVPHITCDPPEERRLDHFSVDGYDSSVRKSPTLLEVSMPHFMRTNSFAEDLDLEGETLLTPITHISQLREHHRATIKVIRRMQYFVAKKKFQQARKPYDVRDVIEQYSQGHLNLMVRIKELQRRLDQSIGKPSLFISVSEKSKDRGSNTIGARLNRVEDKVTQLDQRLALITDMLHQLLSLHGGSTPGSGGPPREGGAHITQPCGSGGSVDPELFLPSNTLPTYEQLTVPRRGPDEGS
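assay system = KCNQ1-transfected CHO-K1 cells | medium = assay buffer with matched DMSO | probe or stimulus = depolarizing K+/Tl+ stimulus, K2SO4 and Tl2SO4 each 12.5 mM in 5x stock | dosing = single dose | incubation = dye 90 min, compound 20 min, room temperature | detection = kinetic FluxOR fluorescence, 10 s baseline plus 110 s post-stimulus | evaluation = ratio B score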
KCNQ1 inh = blocks the human KCNQ1 potassium channel. AID 2642. P51787. 310,000 tested, 1.3% active. CHO-K1 KCNQ1, FluxOR thallium flux fluorescence; active compounds read high. B-score at 10 µM;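 active = compounds whose thallium flux B-score, printed positive for inhibition, exceeds three library SD while starting fluorescence stays within three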;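 note: channel opened by potassium depolarization with thallium stimulus after 20 min compound exposure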
Kir21 block = Kir2.1 (mouse) channel inhibition; P35561; HEK293-Kir2.1, FluxOR thallium flux fluorescence; active compounds read low; B-score at 10 µM; 310,000 tested, 0.85% active; AID 1672;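 active = fluorescence ratio B-score at or below minus 3 SD of library scores, with starting-brightness B-score within 2 SD, cut at about -4.2 in these data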;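 note: channel flux triggered by added potassium and thallium sulfate stimulus; B-score of peak minus minimum fluorescence over baseline after thallium stimulus; more negative B-score means stronger Kir2.1 block with less thallium influx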
Numbers stand for hits. Shown are actives, neighbours in structure and some others; about 3.7% of the full set was active somewhere.

`O=[N+]([O-])c1cccc(/C=N/Nc2nc(N3CCOCC3)nc(N3CCOCC3)n2)c1` gave hERG rescue inactive, KCNK9 inh inactive, KCNK3 block inactive, KCNQ1 pot inactive, KCNQ1 inh inactive and Kir21 block inactive.
`COc1ccc(Cl)cc1C(=O)NNC(=S)NC(=O)c1cc(-c2ccccc2)nc2ccccc12` gave hERG rescue inactive, KCNK9 inh inactive, KCNK3 block inactive, KCNQ1 pot 8, KCNQ1 inh inactive and Kir21 block inactive.
Cc1cccc(N2CCN(C(=O)c3ccc4nccnc4c3)CC2C)c1 (stereo unspecified) was read as KCNK3 block -9.5.
For CN(C)S(=O)(=O)c1cccc(COC(=O)Cc2c(F)cccc2Cl)c1 the results were hERG rescue inactive, KCNK9 inh inactive, KCNK3 block inactive, KCNQ1 pot inactive, KCNQ1 inh inactive and Kir21 block inactive.
`Clc1ccc(CSc2nnnn2-c2ccc3c(c2)OCO3)c(Cl)c1` gave hERG rescue inactive, KCNK9 inh -7, KCNK3 block inactive, KCNQ1 pot inactive, KCNQ1 inh inactive and Kir21 block inactive.
Screening CN1CCN(CCCNC(=O)c2ccc(/C=C3\Sc4ccccc4N(Cc4ccccc4F)C3=O)cc2)CC1 returned hERG rescue inactive, KCNK9 inh inactive, KCNK3 block inactive, KCNQ1 pot inactive, KCNQ1 inh inactive and Kir21 block inactive.
Screening CN(CC1COc2ccccc2O1)C(=O)CSc1ncccn1 (stereo unspecified) returned KCNK3 block inactive.
For COc1ccc(CN2CCC(C(=O)Nc3ccc(Oc4cccnc4)cc3)CC2)cc1 the results were hERG rescue inactive, KCNK9 inh inactive, KCNK3 block inactive, KCNQ1 pot inactive, KCNQ1 inh inactive and Kir21 block -5.38.
Screening O=C1CC2(CCCCC2)Oc2ccccc21 returned hERG rescue 5.4, KCNK9 inh inactive, KCNK3 block inactive, KCNQ1 pot inactive, KCNQ1 inh inactive and Kir21 block inactive.
CC(=O)c1csc(CS(=O)(=O)c2ccccn2)n1 was read as hERG rescue inactive, KCNK9 inh inactive, KCNK3 block inactive, KCNQ1 pot inactive, KCNQ1 inh inactive and Kir21 block inactive.
`Cc1nn(CC2CC2)c(=O)n1-c1ccc(F)cc1` gave hERG rescue inactive, KCNK9 inh inactive, KCNK3 block inactive, KCNQ1 pot 10, KCNQ1 inh inactive and Kir21 block inactive.
For CCOC(=O)c1cc(-c2csc(COc3ccccc3)n2)on1 the results were hERG rescue inactive, KCNK9 inh inactive, KCNK3 block inactive, KCNQ1 pot inactive, KCNQ1 inh inactive and Kir21 block inactive.
`CC(C)c1nc(SCC(=O)Nc2ccc(C(=O)O)cc2)c2c3c(sc2n1)CCCC3` gave hERG rescue inactive, KCNK9 inh inactive, KCNK3 block inactive, KCNQ1 pot inactive, KCNQ1 inh inactive and Kir21 block inactive.
Screening Cc1ccc([N+](=O)[O-])c2c1C(N1CC(C)OC(C)C1)C(C)(C)O2 (stereo unspecified) returned hERG rescue 5.4, KCNK9 inh inactive, KCNK3 block inactive, KCNQ1 pot inactive, KCNQ1 inh inactive and Kir21 block inactive.
COc1ccc(-c2ccc3c(c2)S(=O)(=O)c2cccc(C(=O)N4CCN(c5c(Cl)cncc5Cl)CC4)c2C3=O)cc1OC was read as KCNK3 block inactive.
`COc1ccc(Cl)cc1C(=O)CSc1nc(N)cc(N)n1` gave hERG rescue inactive, KCNK9 inh inactive, KCNK3 block inactive, KCNQ1 pot inactive, KCNQ1 inh inactive and Kir21 block -4.72.
Cc1ccccc1OCc1nnc(SCC(=O)O)n1-c1ccccc1 was read as hERG rescue inactive, KCNK9 inh inactive, KCNK3 block inactive, KCNQ1 pot inactive, KCNQ1 inh inactive and Kir21 block inactive.
Screening O=C(CCCCCn1c(SCc2ccncc2)nc2ccccc2c1=O)NCc1ccco1 returned hERG rescue inactive, KCNK9 inh inactive, KCNK3 block inactive, KCNQ1 pot inactive, KCNQ1 inh inactive and Kir21 block -4.3.
`COc1ccc(-c2nn(-c3ccccc3)cc2/C=C/C(=O)N2CCN(c3ccccn3)CC2)cc1` gave hERG rescue inactive, KCNK9 inh inactive, KCNK3 block inactive, KCNQ1 pot inactive, KCNQ1 inh 6 and Kir21 block inactive.
Screening CC(=O)c1c(CSc2ccccc2)oc2ccc(O)c(CN(C)C)c12 returned hERG rescue inactive, KCNK9 inh inactive, KCNK3 block inactive, KCNQ1 pot inactive, KCNQ1 inh inactive and Kir21 block -6.5.
Cc1ccc(C(C)NC(=S)NC2CCCCC2)cc1C (stereo unspecified) was read as hERG rescue 6.2, KCNK9 inh inactive, KCNK3 block inactive, KCNQ1 pot inactive, KCNQ1 inh inactive and Kir21 block -5.3.
For O=C(CCSc1nc(-c2ccco2)cc(C(F)(F)F)n1)N1CCN(c2ccccn2)CC1 the results were hERG rescue inactive, KCNK9 inh inactive, KCNK3 block inactive, KCNQ1 pot inactive, KCNQ1 inh inactive and Kir21 block inactive.
Screening Cc1cc(-n2c(=S)sc3c(=O)n(-c4ccc(F)cc4)c(SCC(=O)O)nc32)ccc1Cl returned hERG rescue inactive, KCNK9 inh inactive, KCNK3 block inactive, KCNQ1 pot inactive, KCNQ1 inh inactive and Kir21 block inactive.
Screening CC(C)(C)OC(=O)[C@H](Cc1ccccc1)NC(=O)c1nc[nH]c1C(=O)N1CCNCC1 returned KCNK3 block inactive.
Clc1cnc(N/N=C/c2cccs2)c(Cl)c1 was read as hERG rescue inactive, KCNK9 inh inactive, KCNK3 block inactive, KCNQ1 pot inactive, KCNQ1 inh 6 and Kir21 block inactive.
Screening CCOC(=O)c1sc(NC(=O)CCN2CCN(C)CC2)c(C(=O)OCC)c1C returned hERG rescue inactive, KCNK9 inh inactive, KCNK3 block inactive, KCNQ1 pot inactive, KCNQ1 inh inactive and Kir21 block -5.5.
COC(c1ccccc1)c1c(-c2ccccc2)nn(C)c1Cl (stereo unspecified) was read as hERG rescue inactive, KCNK9 inh inactive, KCNK3 block inactive, KCNQ1 pot inactive, KCNQ1 inh inactive and Kir21 block -4.8.
Screening CCOC(=O)C1=C(C)N2C(=C(C#N)[C@@H]1c1ccc(C(=O)OC)cc1)SC[C@@]2(O)C(C)(C)C returned hERG rescue inactive, KCNK9 inh inactive, KCNK3 block inactive, KCNQ1 pot inactive, KCNQ1 inh 6 and Kir21 block inactive.
CCCn1c(SCC(=O)Nc2ccc3c(c2)OCCO3)nnc1-c1ccco1 was read as hERG rescue inactive, KCNK9 inh inactive, KCNK3 block inactive, KCNQ1 pot inactive, KCNQ1 inh inactive and Kir21 block inactive.
